Source: PubChem
Compounds with a hit are over-represented: about 2% of the library has one in this group of screens.
S100A4 inh HTS = blocks human S100A4 binding to myosin IIA peptide; P26447; S100A4/TAMRA-MyoIIA peptide fluorescence polarization; inhibition, % at 10.7 µM; 360,000 tested, 0.14% active; AID 652163;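 active means mean inhibition of at least 70% across replicates, with every replicate also reaching that level; inconclusive means mean inhibition reaches 70% but some replicates fall short; inactive means mean inhibition below 70%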
Target sequence (P26447 whole entry, looked up): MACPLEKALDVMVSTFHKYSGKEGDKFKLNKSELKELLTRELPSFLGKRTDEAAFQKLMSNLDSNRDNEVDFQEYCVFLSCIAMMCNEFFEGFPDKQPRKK
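Material: S100A4 monomer (human). Medium: Calcium-containing HEPES buffer, pH 7.2. Probe or stimulus: labelled myosin peptide probe, 5 nM. Compound dosing: one concentration per compound. Timing: polarization read 5 min after assay mix addition, stable 5–60 min. Benchmarks: DMSO as neutral control, TFP as positive control.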
CAL PDZ FP-1 = CAL PDZ (human) peptide binding inhibition | 300,000 tested, 0.92% active | inhibition, % at 24.9 µM | Q9HD26 | purified CAL PDZ, TMR-peptide fluorescence polarization, 1 h;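 active means mean inhibition of at least 30% with at least half of replicates also reaching 30%; inconclusive means no clear call, values can overlap the other calls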;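 further: 0% = DMSO neutral control and 100% = excess unlabeled competitor peptide PRC23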
C2C12 statin = suppression of simvastatin myotoxicity; C2C12 myotubes + simvastatin, ATP luminescence, 48 h; scaled: DMSO 0, geranylgeraniol control 100; rescue of ATP level, % at 7.49 µM; 330,000 tested, 0.78% active; AID 602340;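 active means mean ATP rescue above about 67%, or every replicate alone reaching that limit, limit read from the data, passing the limit was not always enough; inconclusive means no clear call, values can overlap the other calls; inactive means mean under the limit and some replicate under it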;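 further: myotubes were challenged with 10 µM simvastatin during compound exposure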
CDK5 p35 inh = inhibitors of human CDK5/p35 kinase; Q00535+Q15078; Recombinant CDK5/p35, ADP-Glo luminescence, 60 min; inhibition, % at 10 µM; 330,000 tested, 0.01% active;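 active means highest replicate inhibition of at least 50% and at least 75% of replicates reaching 50%; inconclusive means only one of the two criteria met; inactive means both criteria failed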;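 further: plate controls were DMSO neutral control for no effect and GW8510 at 10 µM for full effect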
Target sequence (Q00535 whole entry, looked up): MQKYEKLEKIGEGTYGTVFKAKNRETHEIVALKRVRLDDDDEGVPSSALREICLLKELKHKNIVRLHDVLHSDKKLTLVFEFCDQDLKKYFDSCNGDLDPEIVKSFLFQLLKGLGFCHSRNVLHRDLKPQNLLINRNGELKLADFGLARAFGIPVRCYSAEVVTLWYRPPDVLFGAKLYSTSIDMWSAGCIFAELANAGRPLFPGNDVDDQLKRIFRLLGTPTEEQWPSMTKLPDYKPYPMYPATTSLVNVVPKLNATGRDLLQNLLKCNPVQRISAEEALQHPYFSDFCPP
Target sequence (Q15078 whole entry, looked up): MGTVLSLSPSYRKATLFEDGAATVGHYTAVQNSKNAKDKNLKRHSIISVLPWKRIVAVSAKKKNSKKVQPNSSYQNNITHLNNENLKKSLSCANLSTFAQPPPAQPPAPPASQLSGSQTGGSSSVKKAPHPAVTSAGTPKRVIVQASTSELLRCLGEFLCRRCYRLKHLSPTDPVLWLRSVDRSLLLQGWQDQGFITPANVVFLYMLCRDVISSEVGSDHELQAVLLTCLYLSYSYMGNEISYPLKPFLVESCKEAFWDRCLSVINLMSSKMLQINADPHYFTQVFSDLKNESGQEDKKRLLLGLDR
dFosB activator = mouse delta FosB homodimer activation | 340,000 tested, 0.99% active | P13346 | activation, % at 25 µM | purified delta FosB, TAMRA-CDK5 oligo fluorescence polarization; percent of positive-control signal above neutral wells;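 active means mean activation above about 17%, with every replicate also reaching it, limit read from the data, passing the limit was not always enough; inconclusive means only one of the two conditions met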
CAL PDZ FP-2 = inhibitors of human CAL PDZ peptide binding. purified CAL PDZ, TMR-peptide fluorescence polarization, 1 h. inhibition, % at 20 µM. AID 504414. 330,000 tested, 0.02% active;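 active means highest replicate inhibition of at least 40%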;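 further: plate controls were DMSO neutral control wells for no effect and unlabeled competitor peptide control wells for full effect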
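material = purified tagged CAL PDZ domain construct (CerCALP) | buffer or medium = sodium phosphate/NaCl buffer pH 7.4 with TCEP, IgG, Thesit | reagent = TMR-labelled reporter peptide T*-PRC34 bound in PDZ groove | incubation = 1 h room-temperature incubation prior to read | measured by = fluorescence polarization (mP) | evaluation = percent inhibition from loss of millipolarization | control set = unlabelled peptide and DMSO controls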
* = called active by the depositor; ? = inconclusive; nt = no result given.

SMILES	S100A4 inh HTS	CAL PDZ FP-1	C2C12 statin	CDK5 p35 inh	dFosB activator	CAL PDZ FP-2
O=C(C[C@@H]1CC[C@@H](NC(=O)Nc2ccccc2F)[C@H](CO)O1)NCc1ccc(F)cc1	26.3	nt	nt	nt	nt	nt
O=c1cc(N2CCOCC2)[nH]c(=O)n1C1CCCCC1	nt	1.0	121.8*	-0.3	7.6	-0.4
Cc1ccc(Cn2cnc3c(cnn3C(C)(C)C)c2=O)cc1	-1.6	0.5	3.1	2.0	-4.5	-0.6
COc1ccc(C(C)(O)c2nc(-c3cccs3)cs2)cc1 (stereo not given)	182.2*	nt	6.4	nt	nt	nt
CC(=O)NC(=S)Nc1cc(C(=O)O)ccc1Cl	3.4	116.3*	nt	0.4	1.0	-0.7
CC(C)(CNC(=O)c1cc2ccccc2o1)N1CCOCC1	nt	67.2*	5.9	0.6	5.7	-0.3
Cc1ccc(SCC(=O)Nc2ccc3c(c2)C(=O)N(C)C3=O)cc1	-3.3	179.4*	3.0	2.0	-10.0	-2.4
CCn1cc(/C=N\NC(=O)c2csc3ccccc23)c(C)n1	nt	31.6*	nt	-0.5	-12.3	nt
O=C(COC(=O)c1ccc(NS(=O)(=O)c2cccs2)cc1)Nc1nc2c(F)c(F)c(F)cc2s1	nt	-4.6	nt	-1.6	36.7*	-1.6
CCOc1cc(C(C(=O)NCC2CCCO2)N(C(=O)Cn2nnc3ccccc32)c2ccccc2C)ccc1O (stereo not given)	-0.1	50.3*	0.1	-0.3	-12.2	-2.2
CCN(CC)S(=O)(=O)c1cc(NS(=O)(=O)c2cccc(C(=O)O)c2)ccc1C	0.1	nt	3.4	-0.5	4.4	-0.6
CCNc1nc(NCC)nc(N/N=C/c2ccc([N+](=O)[O-])o2)n1	nt	-10.0	5.3	2.4	1.4	nt
C[C@@H]1CN([C@H](C)CO)C(=O)c2cc(NC(=O)Nc3ccccc3)ccc2O[C@@H]1CN(C)C(=O)Nc1ccccc1	-1.8	nt	-6.0	nt	nt	nt
Cc1c(Cl)cccc1NC(=S)N(CCN(C)C)C(C)c1ccccn1 (stereo not given)	1.1	80.9*	-6.7	-3.1	-3.6	0.3
O=C(c1cc2nc(-c3ccco3)cc(C(F)(F)F)n2n1)N1CCCCCC1	-7.8	0.6	-7.3	0.8	-6.7	-0.5
CO/N=C/C(C#N)=C/c1ccc(OC)cc1	-2.1	-2.7	0.2	1.7	-3.6	0.0
Cc1cccc(C)c1N(CC(=O)N1CCOCC1)S(C)(=O)=O	2.3	44.3*	6.2	-0.2	-6.2	nt
Oc1ccccc1-c1nnc(SCCN2CCOCC2)n1Cc1ccccc1	nt	55.7*	13.6	-2.2	-4.0	-1.8
CCC(=O)NC[C@@H]1[C@H](c2ccc(C3=CCCC3)cc2)[C@@H](CO)N1C(C)=O	-3.6	nt	-11.6	nt	nt	nt
O=[N+]([O-])c1ccc(C2=NN(CCO)C(=Nc3ccc(OC(F)(F)F)cc3)SC2)cc1	8.1	30.7*	11.3	-0.4	-15.7	0.1
CCn1ncc([N+](=O)[O-])c1C(=O)Nc1cc(C)on1	nt	-3.8	nt	0.4	-0.3	1.1
Cn1cc(/C=N/NC(=O)c2ccccc2O)c2ccccc21	-1.9	-2.5	-6.1	0.3	-2.8	-0.4
CCCN1CCN(CCCNC(=O)CN2C(=O)C(CC)Oc3ccccc32)CC1 (stereo not given)	-5.6	-0.6	-3.5	-0.4	-9.0	-3.2
NS(=O)(=O)c1ccc(CCNCC(=O)N2CCC(Cc3ccccc3)CC2)cc1	0.5	-2.3	84.9*	0.3	2.9	1.0
COc1cc(C(=O)N2CCN(c3cccc(C)c3C)CC2)ccc1OCC(=O)N1CCOCC1	4.6	4.1	2.3	-2.3	-7.2	-1.4
SMILES	S100A4 inh HTS	CAL PDZ FP-1	C2C12 statin	CDK5 p35 inh	dFosB activator	CAL PDZ FP-2
CCOC(=O)C1=C(C)N(CCCCCC(=O)O)C(=O)NC1c1ccccc1Cl (stereo not given)	-0.4	-2.8	104.8*	0.2	-1.2	-0.8
COCC(=O)Nc1nc2ccc(C)cc2s1	nt	-3.5	nt	2.0	-3.2	-0.2
Cc1ccc(NC(=O)CC2=NC(=O)C(CC(=O)Nc3ccccc3C)S2)cc1 (stereo not given)	0.4	-0.7	-38.1	-0.2	34.1*	-0.3
O=C(CCCSc1nnnn1-c1cccc2ccccc12)c1ccc(F)cc1	nt	45.8*	nt	0.2	-5.9	nt
COc1ccc(C(=O)NCc2nnc(SCC(=O)Nc3ccccc3OC)o2)cc1	2.1	56.2*	1.3	1.5	-3.2	-1.1
CCOc1ccccc1C(=O)NCC(=O)OCC(=O)N1CCCC1	6.5	44.2*	-2.9	0.0	2.8	0.1
COc1ccc2c(c1OC)C(=O)OC2	-0.6	4.8	5.4	2.9	2.4	0.9
COc1cc(NC(=O)c2cc3nc(C)cc(C)n3n2)c(OC)cc1Cl	nt	-12.6	-11.7	0.3	-13.8	-5.4
CCOc1ccc2ncc(S(=O)(=O)c3ccccc3)c(N3CCC4(CC3)OCCO4)c2c1	-0.2	nt	nt	nt	nt	nt
O=C(COC(=O)c1cc(=O)c2ccccc2o1)NCc1ccc(Cl)cc1	-3.1	nt	-1.8	nt	nt	nt
CN1c2ccc(-c3cccc(F)c3)cc2[C@H]2[C@H](CCN2C(=O)c2ccccc2F)[C@H]1CO	89.4*	nt	19.3	nt	nt	nt
COc1ccc(NC(=O)Cn2nnc(-c3ccccc3F)n2)cc1	nt	-1.9	13.5	-0.5	-4.2	0.5
CO[C@@H]1CN(C)C(=O)c2ccc(NC(=O)c3cnccn3)cc2OC[C@@H](C)N(CC2CC2)C[C@H]1C	-5.1	nt	10.2	nt	nt	nt
CN(C)CCCNC(=O)[C@@H]1[C@@H](CO)[C@@H]2Cn3c(ccc(C4=CCCC4)c3=O)[C@@H]2N1CCC(F)(F)F	-4.5	nt	-11.1	nt	nt	nt
O=C(CCS(=O)(=O)c1ccccc1)Nc1ncc([N+](=O)[O-])s1	-3.1	0.8	74.8*	2.0	-9.7	-2.5
CCOC(=O)c1c(C)sc2c1N(C(=O)CN(CC)CC)c1cc(Cl)ccc1S2	nt	nt	115.3*	-0.5	-4.4	0.6
O=C(Nc1ccc(C(F)(F)F)cc1)c1ccc2nc[nH]c2c1	-3.8	-0.4	-20.7	-0.4	-6.0	-2.3
COc1ccccc1OCCC(=O)OCC(=O)Nc1ccc(Br)cc1F	-1.4	54.1*	nt	1.1	1.7	-1.3
CCCCCCOC(=O)Cc1c(C)nc(N)[nH]c1=O	3.9	-1.2	1.2	1.3	-0.7	-2.9
Cn1cnc(S(=O)(=O)N[C@@H]2C=C[C@@H](CC(=O)Nc3ccccc3)O[C@H]2CO)c1	15.6	nt	1.6	nt	nt	nt
O=C(N[C@@H](Cc1ccccc1)C(=O)N1CCN(S(=O)(=O)c2ccc(F)cc2)CC1)c1ccco1	-4.4	-1.7	0.0	0.7	-6.4	-0.3
CN(C)CCN1C(=O)c2cccc3cc([N+](=O)[O-])cc(c23)C1=O	8.5	0.9	nt	0.9	49.1*	-0.2
C=CCN1C(=O)C(C)S/C1=N\S(=O)(=O)c1ccc(Cl)cc1 (stereo not given)	nt	0.4	nt	1.0	-9.4	-0.4
Cc1ccc(-c2noc(CCC(=O)NCC3CCN(Cc4cccc(C)c4)CC3)n2)cc1	nt	-0.4	86.9*	-0.9	-7.9	-0.9
